Shown are actives, neighbours in structure and some others; about 2% of the full set was active somewhere.
T cruzi repl – blocks replication of Trypanosoma cruzi | T. cruzi beta-gal in NIH3T3, luminescence, 90 h | inhibition, % (test concentration not listed) | 300,000 tested, 1.4% active;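 active = mean inhibition across valid replicates above about 55%, limit read from the data; inconclusive = mean below that limit but half or more replicates reach it; inactive = mean below it, under half of replicates reach it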;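 note: signal also drops with host cell toxicity which is not excluded here; 0% = plate median of DMSO wells and 100% = zero luminescence signal; higher percent means less beta-gal luminescence so fewer parasites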
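Assay system: NIH/3T3 host cells with β-galactosidase reporter T. cruzi; input: 5,000 host fibroblasts per well; compound: single 50 nL compound addition per well in DMSO; timing: ≥90 h infection period, 3 h prior cell attachment; measured by: GalScreen β-gal luminescence, detergent lysis, 60 min; evaluation: percent inhibition of parasite-derived β-gal signal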
HIF activator – HIF pathway transcriptional activation. U2OS HRE-luciferase reporter, luminescence; normalized: DMSO 0%, desferrioxamine 100%. activation, % at 7.5 µM (by protocol). 300,000 tested, 0.32% active. AID 1910;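 active = mean activation of at least 10% of the iron chelator positive control signal, with at least half of replicates also reaching 10%; inconclusive = mean and replicate majority disagree about reaching 10%; inactive = mean and most replicates under 10%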
ARNT TACC3 PPI – disrupts binding between human ARNT and TACC3; Q9Y6A5; inhibition, % at 9.99 µM; AID 623870; 390,000 tested, 0.66% active; AlphaScreen His-ARNT PAS-B/GST-TACC3 binding, luminescence; TACC3 fragment carries E629A point mutation;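 active = mean inhibition of replicates at least 50% and at least half of replicates each reaching 50%; inconclusive = half or more replicates reach 50% but mean below 50%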;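 note: 0% = complete ARNT plus TACC3 wells and 100% = ARNT alone without TACC3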
AI-2 QS mod – modulators of Vibrio harveyi AI-2 quorum sensing system; 300,000 tested, 0.4% active; Vibrio harveyi JMH597 AI-2 luminescence/OD600 ratio, 9 h; active compounds read low; strain lacks LuxN and CqsS sensors; 0 = neutral-control median; activity change, % at 7.5 µM; in the data active = activity change below about -75%, passing the limit was not always enough; inconclusive = no clear call, values can overlap the other calls;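 note: luminescence divided by OD600 gain over 9 h not by final OD600 alone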
JMH597 growth – retest Vibrio harveyi JMH597 growth inhibition | 750 tested, 1% active | growth inhibition, % at 7.5 µM | shares compounds with AI-2 QS mod | OD600 absorbance, 9 h; lacks LuxN and CqsS sensors;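 active = every replicate shows growth inhibition above 50%; inconclusive = at least half, but not all, replicates pass that cutoff; inactive = fewer than half of replicates pass it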
BB721 lum counter – retest counter-screen: BB721 constitutive quorum sensing luminescence decrease | inhibition, % at 7.5 µM | 750 tested, 95% active | Vibrio harveyi BB721 luminescence, 9 h | shares compounds with AI-2 QS mod;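 active = inhibition above about 80% in every replicate, not just on average, limit read from the data; inconclusive = at least half of replicates past the limit, but not all; inactive = fewer than half of replicates past the limit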
BB721 growth – retest Vibrio harveyi BB721 growth inhibition. AID 2728. growth inhibition, % at 7.5 µM. shares compounds with AI-2 QS mod. 750 tested, 3% active. OD600 absorbance, 9 h;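 active = every replicate shows growth inhibition above 50%; inconclusive = at least half but not all replicates above 50% inhibition; inactive = under half of replicates above 50% inhibition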
AI-2 QS JMH597 – Vibrio harveyi AI-2 signaling luminescence modulation – JMH597 strain, confirmation | shares compounds with AI-2 QS mod | Vibrio harveyi JMH597 AI-2 quorum sensing luminescence, 9 h; luxN and CqsS knockout, AI-2 only | inhibition, % at 7.5 µM | 750 tested, 97% active;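 active = every replicate shows more than 75% inhibition of signal versus neutral control wells; inconclusive = half to three quarters of replicates exceed 75% inhibition; inactive = fewer than half of replicates exceed 75% inhibition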
ARNT Alpha ctr-1 – AlphaScreen artifact in ARNT/TACC3 counter-screen; AC50, µM (series often up to 68 µM), inactives show at the top dose activity change, negative = signal decrease; AID 651705; 1,200 tested, 50% active; His-ARNT PASB-GST AlphaScreen artifact counter-screen, luminescence; shares compounds with ARNT TACC3 PPI;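 active = every separate test run was called active for a drop in luminescence, with AC50 within twice the top valid dose, actives reach about 71 µM in these data; inconclusive = the separate test runs disagree in their calls; inactive = all runs inactive, including signal change in the wrong direction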
ARNT Alpha ctr-2 – produces AlphaScreen artifacts in ARNT-TACC3 counter-screen | AID 720564 | shares compounds with ARNT TACC3 PPI | Dual-tagged His-ARNT PASB-GST AlphaScreen artifact counter-screen | AC50, µM | 45 tested, 70% active;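 active = luminescence drop, with half-maximal potency fitted within twice the sample's top valid dose, cut at about 70 µM in these data; inactive = the rest, including signal moving the wrong way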
* hit, by the source's call; i = inactive; ? = inconclusive; · = no result given; + = active, no number; [ ] = another dose, or the depositor's remark.

SMILES	T cruzi repl	HIF activator	ARNT TACC3 PPI	AI-2 QS mod	ARNT Alpha ctr-1	others
O=C(C[C@H]1C=C[C@H](NS(=O)(=O)c2ccc(F)cc2)[C@@H](CO)O1)N1CCC(Cc2ccccc2)CC1	·	·	2	·	·
O=C(NCCc1ccc(Cl)cc1)C(=O)c1c[nH]c2ccccc12	2	-3	-5	10	·
COc1ccc(NC(=O)CSc2n[nH]c(-c3ccccn3)n2)cc1	-3	0	58*	72	6.9µM*
C[C@H]1CN([C@@H](C)CO)C(=O)Cc2cc(NC(=O)Cc3ccccc3)ccc2O[C@H]1CN(C)C	·	·	16	·	·
CC(C)CC#Cc1ccc2c(c1)O[C@H](CN(C)Cc1ccncc1)[C@@H](C)CN([C@@H](C)CO)S2(=O)=O	·	·	3	·	·
Cc1ccsc1C(=O)OCC(=O)Nc1nnc(-c2ccccc2)o1	-14	0	57*	·	64µM*
COc1ccc(NC(=O)Nc2ccc3c(c2)C(=O)N([C@@H](C)CO)C[C@H](C)[C@H](CN(C)S(=O)(=O)c2cn(C)cn2)OCCCC[C@@H](C)O3)cc1	·	·	-5	·	·
CCOC(=O)c1sc(NC(=O)CNCc2cccnc2)c(C(=O)OCC)c1C	30	0	-1	15	·
O=C(N/N=C/c1ccccc1O)C1SCCCS1	-5	2	56*	21	-28%
O=C(O)c1cccc(C(=O)O)n1	-19	0	·	3	·
CCC(=O)NC(c1ccc(C)cc1)c1ccc2cccnc2c1O (stereo not given)	57*	97*	35*	-13	28µM*
CCCCn1c(NC(=O)c2ccco2)c(S(=O)(=O)c2ccc(C)cc2)c2nc3ccccc3nc21	12	0	·	-8	·
COc1ccc(CCNC(=O)CSc2nnc3ccc(-c4ccccn4)nn23)cc1	-4	0	48*	46	68µM*
O=C(CSc1nnc(CNC(=O)c2ccc(F)cc2)o1)Nc1nccs1	-20	0	63*	21	-14%
CC(=O)Nc1ccc(C(=O)OCc2ccc(Br)cc2)cc1	15	0	-4	-89*	·	JMH597 growth=10;BB721 lum counter=96*;BB721 growth=?;AI-2 QS JMH597=95*
Cc1[nH]n(-c2ccccc2)c(=O)c1/C=N/N(c1ccccc1)c1ccccc1	0	0	55*	18	23µM*
NC(=O)c1cccc2ccccc12	-9	0	-3	-3	·
CC(C)c1ccc(S(=O)(=O)N2CCN(C(=S)NCc3ccco3)CC2)cc1	6	0	-4	-96*	·	JMH597 growth=32;BB721 lum counter=100*;BB721 growth=-39;AI-2 QS JMH597=100*
Cc1ccc(C(=O)Nc2nc(-c3ccccn3)cs2)o1	45	8	60*	24	23µM*	ARNT Alpha ctr-2=9.9*
C[C@H](O)C#Cc1cnc2c(c1)C(=O)N([C@@H](C)CO)C[C@H](C)[C@@H](CN(C)Cc1ccccn1)O2	·	·	11	·	·
Cc1cc(C(=O)Nc2cccc3c2O[C@H](CN(C)CC2CCCCC2)[C@H](C)CN([C@H](C)CO)C3=O)n(C)n1	·	·	8	·	·
O=C(Nc1nc2ccccc2s1)c1cc(-c2ccccc2)on1	·	·	·	·	0%[38 µM]
Cc1ccc2nc(-c3ccccn3)c(NC3CCCC3)n2c1	68*	3	61*	44	32µM*
CC(C)NC(=O)N(C)C[C@H]1Oc2ccc(NC(=O)NC3CCCCC3)cc2CC(=O)N([C@@H](C)CO)C[C@@H]1C	·	·	-13	·	·
Cc1cccc(CNc2nc(-c3ccccn3)nnc2-c2ccccc2)c1	·	·	·	·	2.1µM*
SMILES	T cruzi repl	HIF activator	ARNT TACC3 PPI	AI-2 QS mod	ARNT Alpha ctr-1	others
O=C(CN1CCC(Cc2ccccc2)CC1)NC(=O)NCc1ccccc1	-2	0	-3	-19	·
Cc1cc(NS(=O)(=O)c2ccc(NC(=O)CCc3ccccc3)cc2)no1	-12	0	1	-91*	·	JMH597 growth=21;BB721 lum counter=95*;BB721 growth=17;AI-2 QS JMH597=97*
Oc1cc(Nc2ccncc2)cc2cccnc12	·	·	73*	·	7.9µM*
O=C(NC1Cc2ccccc2C1)[C@H]1N[C@H]2c3cccc(=O)n3C[C@H]2[C@@H]1CO	·	·	+	·	-6%[38 µM]
O=C(CCN1C(=O)CSC1=O)Nc1ccc(Br)cc1	-16	0	-5	-80*	·	JMH597 growth=13;BB721 lum counter=13;BB721 growth=9;AI-2 QS JMH597=9
CCOC(=O)c1c(C)[nH]c(C(=O)OCc2ccc(F)cc2)c1C	5	3	-3	1	·
O=S(=O)(N[C@H]1CC[C@@H](CCn2cc(-c3ccccn3)nn2)O[C@@H]1CO)c1cccc(Cl)c1	·	·	95*	·	48µM*
Cc1noc(C)c1NC(=O)N1C[C@H](O)COC[C@@H]2O[C@@H](CC(=O)NCC3CCCCC3)CC[C@H]21	·	·	3	·	·
N#Cc1ccccc1Sc1ccccc1C(=O)NCC(c1ccco1)N1CCCCC1 (stereo not given)	·	·	5	·	·
Cc1ccc2[nH]c3c(c2c1)CCCC3NCCO (stereo not given)	11	1	43*	0	-22%
FC(F)(F)c1cnc(N2CCCN(C(=S)Nc3ccccc3)CC2)c(Cl)c1	9	0	12	19	·
Cc1cccc(-n2nnc(C(=O)N3CCc4ccccc4C3)c2N)c1	11	2	-2	-82*	·	JMH597 growth=39;BB721 lum counter=92*;BB721 growth=?;AI-2 QS JMH597=95*
CCOC(=O)c1sc(NC(=O)Nc2ccccc2)cc1C	54	2	10	16	·
CCOc1cccc2c1OC1(C)CC2NC(=O)N1c1cccc(C(=O)NCc2ccccn2)c1 (stereo not given)	-3	0	-7	-95*	·	JMH597 growth=6;BB721 lum counter=-6;BB721 growth=0;AI-2 QS JMH597=6
C[C@@H]1CN([C@H](C)CO)C(=O)c2cccc(NC(=O)c3ccncc3)c2O[C@@H]1CN(C)Cc1ccc(-c2ccccc2)cc1	·	·	+	·	0%[42 µM]
CN(C)CCCN(C(=O)c1ccc(S(=O)(=O)N2CCCCCC2)cc1)c1nc2ccc(F)cc2s1	28	0	9	6	·
Oc1ccccc1/C=N/Nc1ccccc1	-1	0	10	21	·
O=C(CCC(=O)c1cccs1)OCc1nnc(-c2ccccc2)o1	-2	-14	33*	-13	10%
